Bioassay records: PubChem BioAssay, The Scripps Research Institute Molecular Screening Center
Most compounds without a hit are left out; they make up all but 1.8% or so of the library.
CHRM4 antagonist = CHRM4 antagonism in calcium assay; inhibition, % at 3 µM; P08173; 0.73% of 360,000 active; CHO-hM4 cells, ACh EC80, Fluo-8 calcium fluorescence;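 active = inhibition above its plate's cutoff, the mean inhibition of sample wells plus 3 SD, cut at about 27% in these data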;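 also: 0% = acetylcholine EC80 with DMSO and 100% = DMSO without agonist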
Target sequence (P08173 whole entry, looked up): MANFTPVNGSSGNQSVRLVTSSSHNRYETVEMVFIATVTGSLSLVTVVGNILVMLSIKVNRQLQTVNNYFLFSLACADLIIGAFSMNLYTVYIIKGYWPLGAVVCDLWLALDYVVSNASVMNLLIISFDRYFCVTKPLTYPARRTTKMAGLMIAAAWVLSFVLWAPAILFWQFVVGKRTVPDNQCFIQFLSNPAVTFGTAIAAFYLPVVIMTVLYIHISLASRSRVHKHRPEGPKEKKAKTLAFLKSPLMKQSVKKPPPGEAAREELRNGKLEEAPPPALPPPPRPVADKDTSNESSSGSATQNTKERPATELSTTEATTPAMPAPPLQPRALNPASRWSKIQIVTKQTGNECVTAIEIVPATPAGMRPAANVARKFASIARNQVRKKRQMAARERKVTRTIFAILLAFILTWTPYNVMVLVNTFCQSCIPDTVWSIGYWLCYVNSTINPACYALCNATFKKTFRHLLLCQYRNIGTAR
M5 PAM = CHRM5 positive allosteric modulation. activation, % at 3 µM. CHO-K1 hM5, Fluo-8 calcium, ACh EC20 PAM; 0% = ACh EC20, 100% = ACh EC100. P08912. 0.3% of 360,000 active;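 active = activation above the run cutoff, the mean activation of all test compounds plus 3 SD, cut at about 18% in these data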
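System: CHO-K1 cell line with stable human muscarinic M5 receptor expression | Also added: EC20 acetylcholine as agonist stimulus | Compound: One concentration, 3 µM final (nominal) | Timing: Fluo-8 loading 80 min at 37 °C plus 30 min room temperature | Measured by: Fluo-8 calcium dye fluorescence, kinetic read | Read-out basis: % activation, ACh-normalized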
CHRM5 agonist = agonists of human muscarinic M5 receptor (CHRM5); CHO-K1 hM5 cells, Fluo-8 calcium fluorescence; 0% DMSO wells, 100% maximal acetylcholine response; activation, % at 3 µM; 0.19% of 360,000 active;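 active = activation above the run's mean over test compounds plus 3 SD, cut at about 23% in these data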;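 also: signal is peak over basal fluorescence ratio across the kinetic read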
M4 ag = agonists of human muscarinic M4 receptor (CHRM4); P08173; CHO-K1 hM4/Gqi5, Fluo-8 calcium fluorescence; vehicle 0%, full acetylcholine response 100%; activation, % at 3 µM; 0.14% of 360,000 active;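 active = activation above the run mean over all test wells plus 3 SD, cut at about 32% in these data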;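 also: peak over basal fluorescence ratio per well then scaled between controls; 0% = DMSO wells and 100% = acetylcholine at EC100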
M4 PAM = potentiates acetylcholine response at human M4 receptor; activation, % at 3 µM; P08173; AID 624126; CHO-K1 hM4/Gqi5, Fluo-8 calcium fluorescence, ACh EC20; 0% = ACh EC20, 100% = maximal ACh; 0.4% of 360,000 active;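 active = activation above its plate's cutoff, the mean activation of sample wells plus 3 SD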
CHRM5 antagonist = CHRM5 antagonism in calcium assay; inhibition, % at 3 µM; 0.59% of 360,000 active; CHO-hM5 cells, Fluo-8 calcium fluorescence, ACh EC80;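 active = inhibition above a per-plate cutoff, the mean of that plate's test compounds plus 3 SD, cut at about 27% in these data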;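 also: 0% = acetylcholine EC80 with DMSO and 100% = DMSO without agonist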
An asterisk follows results filed as active; ! = not confirmed by another sample.

SMILES | CHRM4 antagonist | M5 PAM | CHRM5 agonist | M4 ag | M4 PAM | CHRM5 antagonist
CCOc1ccc(C(=O)Nc2cc(-c3nc4ccccc4[nH]3)ccc2Cl)cc1[N+](=O)[O-] | 15 | -15 | 3 | 12 | -7 | 38*
COc1ccc(NC(=O)Nc2cccc(OC)c2)cc1 | 5 | -3 | 2 | 6 | -1 | 2
CCOC(=O)c1sc(NC(=O)Nc2cccc(Cl)c2)cc1C | 38* | -18 | 7 | 17 | -24 | 37*
c1ccc(Nc2cccc3ccccc23)cc1 | -18 | -5 | -1 | -1 | 4 | 1
CCN(CC)c1ccc(C2C(C(=O)OCCOC(C)C)=C(C)NC3=C2C(=O)CCC3)cc1 (stereo not given) | 33* | -21 | -7 | 1 | -20 | 25
Cc1ccc(S(=O)(=O)N2CCOC2CNC(=O)C(=O)NCc2ccc(Cl)cc2)cc1 (stereo not given) | 1 | 2 | 0 | 7 | 7 | -4
Cc1ccccc1N(Cc1nnc2n1CCCCC2)C(=O)Nc1ccccc1 | -14 | 3 | -2 | 0 | 27* | -8
Cc1ccc(-c2csc(NC(=O)c3cc([N+](=O)[O-])ccc3N3CCOCC3)n2)cc1 | 1 | 0 | -3 | 0 | 3 | 8
Cc1c(C(c2ccc(O)cc2)c2c(C)n(C)n(-c3ccccc3)c2=O)c(=O)n(-c2ccccc2)n1C | -4 | -13 | 1 | 12 | -8 | 31*
ClCC(CNCc1ccccc1)c1ccccc1 (stereo not given) | 5 | 6 | -7 | 0 | 6 | 17
S=c1[nH]nc(CN2CCCC2)n1Cc1ccccc1 | 19 | -7 | -18 | 1 | -14 | 9
COc1cc(OC)nc(NC(=O)CSc2nnc(-c3ccccc3)n2C2CCCCC2)n1 | -6 | 25* | 0 | 2 | 7 | 15
O=C(c1ccccc1)N1CCCc2ccccc21 | -2 | 10 | -2 | 1 | 1 | -11
COc1ccccc1-c1noc(CCC(=O)Nc2cc(C(F)(F)F)ccc2Cl)n1 | 31* | 19* | 0 | 2 | 24 | 2
Nc1cc(=O)[nH]c(SCC(=O)Nc2cccnc2Cl)n1 | -26 | -7 | -3 | 4 | 22* | 10
CC(=O)Nc1ccc(N(CC(=O)NC2CCCCC2)C(=O)Cn2nnc(-c3ccccc3)n2)cc1 | 6 | 2 | -3 | 0 | 3 | 4
CCC/C(C(=O)NCCO)=C1/c2ccccc2C(=O)N1c1ccccc1 | 4 | -12 | 5 | 2 | -1 | 11
Cc1ccnc(Nc2cccnc2)n1 | 0 | 5 | -1 | 1 | -3 | -9
CC(=O)C[C@@H](O)CC(=O)[C@H]1OC(=O)CC/C=C\Cc2ccccc21 | 5 | -9 | 0 | 1 | 4 | 18
CCCOc1ccc2c(c1)C(=NN=C(N)N)c1cc(OCCC)ccc1-2 | -7 | 2 | 2 | 4 | 28* | 11
Cc1ccc(-n2c(-c3ccc(Br)cc3)c[n+]3c2CCc2ccc4cccnc4c2-3)cc1 | 41* | -20 | -8 | 4 | -31 | 36*
COc1ccc(CN(C)C(=O)/C=C/[C@H]2O[C@@H](n3cc(C)c(=O)[nH]c3=O)C[C@@H]2O)cc1OC | 0 | -2 | 0 | 1 | 15 | 10
CC(=O)N1CCN(c2ccc(NCc3ccc4c(c3)OCO4)cc2)CC1 | 17 | -1 | -1 | 2 | 23* | -7
CCN(CC)c1ncn(Cc2c(Cl)cccc2Cl)c2ncnc1-2 | 20 | -2 | -9 | 1 | 52* | -17
Cc1cc(C)c(C)c(S(=O)(=O)N2CCN(c3ncnc4sc(C)c(C)c34)CC2)c1C | -5 | 1 | -3 | 1 | 8 | 7
SMILES | CHRM4 antagonist | M5 PAM | CHRM5 agonist | M4 ag | M4 PAM | CHRM5 antagonist
COc1cccc(C(C(=O)NCc2ccco2)N(Cc2ccco2)C(=O)Cn2nnc3ccccc32)c1 (stereo not given) | 30* | -19 | -1 | 9 | -7 | 13
Cc1ccccc1N1CCN(CCN2C(=O)CC(=C3c4ccccc4-c4ccccc43)C2=O)CC1 | -11 | 6 | 2 | 1 | 14 | -4
CCCC(C)C(=O)Nc1ccc(S(N)(=O)=O)cc1 (stereo not given) | -7 | 8 | -3 | 1 | 23* | -9
CCOCc1nnc(NC(=O)C2c3ccccc3Oc3ccccc32)s1 | -1 | -1 | 28* | 20 | -1 | 1
C(=N\c1nc2ccccc2n1CCN1CCCCC1)/c1ccc2c(c1)OCO2 | 6 | 23* | -3 | 1 | 10 | -4
Cc1cc2ccccc2n1CCNCc1c(C(=O)N2CCOCC2)nc2ccccn12 | 25 | -6 | 245* | 30 | -17 | 75*
O=C(OCC(=O)N1CCc2ccccc21)C1=COCCO1 | 10 | 6 | 2 | -1 | 29* | -9
COc1cccc(C(=O)NC(=S)Nc2ccc(N3CCCC3)cc2)c1 | -15 | -2 | -5 | 0 | -10 | 7
CCOc1ccc(Nc2nc(N)nc(CSC(=S)N3CCOCC3)n2)cc1 | 2 | -26 | -10 | 14 | -22 | 34*
COc1ccc(-n2c(C)cc(/C=C3\SC(=S)N(Cc4ccco4)C3=O)c2C)cc1 | 7 | 0 | 8 | 2 | 1 | 8
Cc1ccccc1OCCNCC(C)O (stereo not given) | -12 | 28* | 7 | 2 | 12 | 11
CC(c1ccc2ccccc2c1)c1ccccc1C(=O)O (stereo not given) | -11 | 4 | -4 | 0 | 5 | 8
O=C(CCN1CCCCCC1)c1ccccc1 | 0 | 7 | 0 | 0 | -1 | -9
O=C(c1ccco1)N1CCN(C2CN(C3CCCCC3)S(=O)(=O)C2)CC1 (stereo not given) | -3 | 0 | 4 | 0 | -1 | 3
CCn1c(=NC(=O)C2COc3ccccc3O2)sc2c(OC)ccc(OC)c21 (stereo not given) | 36* | -3 | -2 | -2 | -21 | 5
CSc1nc(N)nc(SCC(=O)Nc2ccc(Cl)cc2)c1C#N | 8 | -12 | 7 | 9 | -12 | 11
CC(=O)Nc1nc2cc3c(cc2s1)OCO3 | -8 | -18 | 38* | 2 | 7 | -1
